Measurements as given in ChEMBL document CHEMBL4118126, “An orally available, brain-penetrant CAMKK2 inhibitor reduces food intake in rodent model” (Bioorg Med Chem Lett, 2018).
Values after ≈ are worked out from the molar mass of the structure shown.

Assays:
[1] = molecular target: Calcium/calmodulin-dependent protein kinase kinase 2 (Mus musculus, UniProt Q8C078); test: Inhibition of CAMKK2 in mouse N39 cells assessed as decrease in AMPKalpha phosphorylation at T172 preincubated for 80 mins followed by […] addition by ELISA; format: cell-based
Chain of Calcium/calmodulin-dependent protein kinase kinase 2 (Mus musculus, UniProt Q8C078) (Q8C078 whole entry): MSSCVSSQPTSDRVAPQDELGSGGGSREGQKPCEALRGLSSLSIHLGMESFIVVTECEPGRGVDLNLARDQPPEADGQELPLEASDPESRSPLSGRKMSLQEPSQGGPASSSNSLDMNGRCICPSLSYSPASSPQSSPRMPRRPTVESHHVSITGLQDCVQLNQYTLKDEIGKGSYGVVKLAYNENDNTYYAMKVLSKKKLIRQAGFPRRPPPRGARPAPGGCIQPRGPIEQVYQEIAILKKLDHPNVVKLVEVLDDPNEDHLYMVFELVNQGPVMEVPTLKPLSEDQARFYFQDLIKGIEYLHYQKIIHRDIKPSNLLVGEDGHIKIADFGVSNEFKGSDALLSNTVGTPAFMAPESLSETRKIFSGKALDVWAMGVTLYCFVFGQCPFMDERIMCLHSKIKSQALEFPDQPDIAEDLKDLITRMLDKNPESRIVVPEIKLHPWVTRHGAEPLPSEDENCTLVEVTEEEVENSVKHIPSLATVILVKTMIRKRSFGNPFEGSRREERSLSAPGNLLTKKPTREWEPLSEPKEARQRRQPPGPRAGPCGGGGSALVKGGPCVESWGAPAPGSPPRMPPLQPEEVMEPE
Method in brief: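 Mouse N39 cells seeded ~1000 cells/well, cultured overnight at 37°C, 5% CO2, then exposed to compound in DMSO for 80 min before ionomycin stimulation ([…] as added). Cells were lysed in extraction buffer for 30 min on ice, then diluted into ice-cold lysis buffer containing protease and phosphatase inhibitors for MSD read-out.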

[2] = Solubility of the compound in pH 7.4 phosphate buffer saline after 1 hr by chemiluminescence nitrogen detection method; format: physicochemical; settings: phosphate buffered saline
Method in brief: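 Kinetic solubility: 10 mM DMSO stock diluted 1:20 into 10 mM phosphate-buffered saline pH 7.4, equilibrated 1 h at RT, filtered, and filtrate quantified by calibrated flow-injection chemiluminescent nitrogen detection.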

[3] = molecular target: Calcium/calmodulin-dependent protein kinase kinase 2 (Homo sapiens, UniProt Q96RR4); test: Inhibition of full-length human GST-tagged CAMKK2 using 5FAM-AKPKGNKDYHLQTCCGSLAYRRR-amide as substrate preincubated for 30 mins followed by substrate addition measured after 120 mins by fluorescence polarization assay
Chain of Calcium/calmodulin-dependent protein kinase kinase 2 (Homo sapiens, UniProt Q96RR4) (Q96RR4 whole entry): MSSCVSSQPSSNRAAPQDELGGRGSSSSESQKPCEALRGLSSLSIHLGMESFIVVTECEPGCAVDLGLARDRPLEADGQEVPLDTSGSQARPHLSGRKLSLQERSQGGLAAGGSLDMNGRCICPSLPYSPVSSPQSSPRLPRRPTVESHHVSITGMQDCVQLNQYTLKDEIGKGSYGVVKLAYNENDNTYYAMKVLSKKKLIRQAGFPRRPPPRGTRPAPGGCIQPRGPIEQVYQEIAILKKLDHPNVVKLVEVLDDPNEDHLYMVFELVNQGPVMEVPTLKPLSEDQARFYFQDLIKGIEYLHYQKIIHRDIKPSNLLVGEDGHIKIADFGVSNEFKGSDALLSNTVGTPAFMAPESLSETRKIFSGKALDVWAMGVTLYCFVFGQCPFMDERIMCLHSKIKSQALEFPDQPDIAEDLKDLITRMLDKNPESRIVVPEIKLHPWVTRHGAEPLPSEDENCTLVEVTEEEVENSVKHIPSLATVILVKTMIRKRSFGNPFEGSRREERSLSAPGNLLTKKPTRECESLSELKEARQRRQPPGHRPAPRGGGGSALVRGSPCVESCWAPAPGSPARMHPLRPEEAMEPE

[4] = molecular target: T1, Inhibitor of nuclear factor kappa-B kinase subunit alpha (Homo sapiens, UniProt O15111); test: Inhibition of IKK1 (unknown origin)
T1 sequence (O15111 whole entry): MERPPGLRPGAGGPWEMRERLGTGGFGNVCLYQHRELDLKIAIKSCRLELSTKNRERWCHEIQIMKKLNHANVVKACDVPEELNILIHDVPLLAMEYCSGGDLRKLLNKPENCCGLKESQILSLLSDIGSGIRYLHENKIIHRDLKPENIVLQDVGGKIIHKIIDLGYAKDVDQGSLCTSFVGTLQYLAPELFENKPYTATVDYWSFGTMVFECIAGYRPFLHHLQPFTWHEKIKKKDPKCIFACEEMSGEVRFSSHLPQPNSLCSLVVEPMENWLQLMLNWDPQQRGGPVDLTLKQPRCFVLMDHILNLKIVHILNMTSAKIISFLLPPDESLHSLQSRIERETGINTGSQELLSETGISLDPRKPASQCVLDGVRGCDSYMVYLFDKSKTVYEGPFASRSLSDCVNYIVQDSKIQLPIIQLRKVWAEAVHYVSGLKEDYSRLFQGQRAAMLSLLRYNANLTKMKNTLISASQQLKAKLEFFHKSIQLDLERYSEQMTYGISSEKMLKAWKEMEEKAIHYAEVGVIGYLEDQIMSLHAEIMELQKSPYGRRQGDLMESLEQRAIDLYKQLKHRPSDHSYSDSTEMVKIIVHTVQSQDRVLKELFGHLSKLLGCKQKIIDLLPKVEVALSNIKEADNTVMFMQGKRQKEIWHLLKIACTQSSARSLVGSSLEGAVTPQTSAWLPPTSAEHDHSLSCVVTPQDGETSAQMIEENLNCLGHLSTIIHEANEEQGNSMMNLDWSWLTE

[5] = molecular target: Mitogen-activated protein kinase 8 (Homo sapiens, UniProt P45983); test: Inhibition of JNK1 (unknown origin)
Chain of Mitogen-activated protein kinase 8 (P45983 whole entry): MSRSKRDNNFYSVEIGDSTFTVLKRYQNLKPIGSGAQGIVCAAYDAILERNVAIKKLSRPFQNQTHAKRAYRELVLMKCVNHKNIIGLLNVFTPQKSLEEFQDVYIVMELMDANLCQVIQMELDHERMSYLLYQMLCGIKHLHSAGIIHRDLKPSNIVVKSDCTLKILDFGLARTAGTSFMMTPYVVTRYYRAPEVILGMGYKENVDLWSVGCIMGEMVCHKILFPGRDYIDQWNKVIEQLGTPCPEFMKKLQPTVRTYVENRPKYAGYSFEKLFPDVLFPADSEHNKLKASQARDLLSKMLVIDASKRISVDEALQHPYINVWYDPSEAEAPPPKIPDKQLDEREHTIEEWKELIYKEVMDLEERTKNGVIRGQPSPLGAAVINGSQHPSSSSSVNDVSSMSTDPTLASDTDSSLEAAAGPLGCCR

Insulin receptor = Insulin receptor (Homo sapiens, UniProt P06213); test: Inhibition of INSR (unknown origin); settings: read-out: pIC50 (converted)
Chain of Insulin receptor (P06213 28-758 limits assumed): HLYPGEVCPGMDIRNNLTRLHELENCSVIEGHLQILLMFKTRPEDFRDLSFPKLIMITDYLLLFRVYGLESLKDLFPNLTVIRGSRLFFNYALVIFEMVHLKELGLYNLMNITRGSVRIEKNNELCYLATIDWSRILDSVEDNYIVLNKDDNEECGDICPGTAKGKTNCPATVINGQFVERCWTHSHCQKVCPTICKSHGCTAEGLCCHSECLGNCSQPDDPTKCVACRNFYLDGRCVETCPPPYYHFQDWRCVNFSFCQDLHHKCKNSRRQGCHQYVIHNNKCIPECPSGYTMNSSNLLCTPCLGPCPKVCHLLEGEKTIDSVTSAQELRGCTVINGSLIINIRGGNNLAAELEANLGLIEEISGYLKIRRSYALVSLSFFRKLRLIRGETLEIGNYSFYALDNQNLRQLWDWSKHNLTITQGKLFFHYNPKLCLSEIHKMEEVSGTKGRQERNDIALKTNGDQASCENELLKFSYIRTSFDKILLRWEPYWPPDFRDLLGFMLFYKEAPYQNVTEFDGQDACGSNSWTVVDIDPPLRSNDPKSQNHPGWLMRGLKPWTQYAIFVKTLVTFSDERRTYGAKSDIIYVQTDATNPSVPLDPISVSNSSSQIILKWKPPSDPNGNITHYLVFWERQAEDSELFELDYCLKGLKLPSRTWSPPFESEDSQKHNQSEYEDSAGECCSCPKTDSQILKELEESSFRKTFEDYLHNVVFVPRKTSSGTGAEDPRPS
Chain of Insulin receptor (P06213 763-1382 limits assumed): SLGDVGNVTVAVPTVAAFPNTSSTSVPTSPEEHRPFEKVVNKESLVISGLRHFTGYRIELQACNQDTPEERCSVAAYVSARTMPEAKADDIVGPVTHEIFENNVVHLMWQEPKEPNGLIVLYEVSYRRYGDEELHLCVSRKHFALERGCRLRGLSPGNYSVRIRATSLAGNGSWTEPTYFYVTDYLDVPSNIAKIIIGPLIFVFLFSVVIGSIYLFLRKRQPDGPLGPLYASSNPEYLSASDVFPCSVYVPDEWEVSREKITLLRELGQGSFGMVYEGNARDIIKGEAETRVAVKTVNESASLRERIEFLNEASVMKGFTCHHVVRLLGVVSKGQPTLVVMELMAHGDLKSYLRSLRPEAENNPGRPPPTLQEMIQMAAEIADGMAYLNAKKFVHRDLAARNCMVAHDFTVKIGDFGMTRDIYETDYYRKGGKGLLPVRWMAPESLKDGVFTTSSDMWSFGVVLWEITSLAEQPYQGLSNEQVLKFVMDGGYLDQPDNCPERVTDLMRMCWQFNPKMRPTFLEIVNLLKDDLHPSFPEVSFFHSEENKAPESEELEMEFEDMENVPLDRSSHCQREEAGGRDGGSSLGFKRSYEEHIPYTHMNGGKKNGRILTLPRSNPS

[6] = molecular target: Glycogen synthase kinase-3 beta (Homo sapiens, UniProt P49841); test: Inhibition of GSK3beta (unknown origin)
Chain of Glycogen synthase kinase-3 beta (P49841 whole entry, canonical isoform): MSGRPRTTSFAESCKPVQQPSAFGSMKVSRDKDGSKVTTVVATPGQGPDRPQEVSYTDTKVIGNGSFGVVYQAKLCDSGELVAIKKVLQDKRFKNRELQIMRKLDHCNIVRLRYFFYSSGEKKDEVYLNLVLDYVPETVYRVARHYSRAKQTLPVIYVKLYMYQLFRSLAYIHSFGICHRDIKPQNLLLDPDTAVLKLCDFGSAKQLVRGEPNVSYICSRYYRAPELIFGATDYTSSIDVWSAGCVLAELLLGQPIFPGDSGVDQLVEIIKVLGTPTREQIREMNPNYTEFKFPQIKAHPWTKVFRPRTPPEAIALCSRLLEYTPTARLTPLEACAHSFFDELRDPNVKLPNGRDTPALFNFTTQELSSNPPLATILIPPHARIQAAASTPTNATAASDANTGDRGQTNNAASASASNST

[7] = molecular target: Phosphatidylinositol 4,5-bisphosphate 3-kinase catalytic subunit gamma isoform (Homo sapiens, UniProt P48736); test: Inhibition of PI3Kgamma (unknown origin)
Chain of Phosphatidylinositol 4,5-bisphosphate 3-kinase catalytic subunit gamma isoform (P48736 whole entry, canonical isoform): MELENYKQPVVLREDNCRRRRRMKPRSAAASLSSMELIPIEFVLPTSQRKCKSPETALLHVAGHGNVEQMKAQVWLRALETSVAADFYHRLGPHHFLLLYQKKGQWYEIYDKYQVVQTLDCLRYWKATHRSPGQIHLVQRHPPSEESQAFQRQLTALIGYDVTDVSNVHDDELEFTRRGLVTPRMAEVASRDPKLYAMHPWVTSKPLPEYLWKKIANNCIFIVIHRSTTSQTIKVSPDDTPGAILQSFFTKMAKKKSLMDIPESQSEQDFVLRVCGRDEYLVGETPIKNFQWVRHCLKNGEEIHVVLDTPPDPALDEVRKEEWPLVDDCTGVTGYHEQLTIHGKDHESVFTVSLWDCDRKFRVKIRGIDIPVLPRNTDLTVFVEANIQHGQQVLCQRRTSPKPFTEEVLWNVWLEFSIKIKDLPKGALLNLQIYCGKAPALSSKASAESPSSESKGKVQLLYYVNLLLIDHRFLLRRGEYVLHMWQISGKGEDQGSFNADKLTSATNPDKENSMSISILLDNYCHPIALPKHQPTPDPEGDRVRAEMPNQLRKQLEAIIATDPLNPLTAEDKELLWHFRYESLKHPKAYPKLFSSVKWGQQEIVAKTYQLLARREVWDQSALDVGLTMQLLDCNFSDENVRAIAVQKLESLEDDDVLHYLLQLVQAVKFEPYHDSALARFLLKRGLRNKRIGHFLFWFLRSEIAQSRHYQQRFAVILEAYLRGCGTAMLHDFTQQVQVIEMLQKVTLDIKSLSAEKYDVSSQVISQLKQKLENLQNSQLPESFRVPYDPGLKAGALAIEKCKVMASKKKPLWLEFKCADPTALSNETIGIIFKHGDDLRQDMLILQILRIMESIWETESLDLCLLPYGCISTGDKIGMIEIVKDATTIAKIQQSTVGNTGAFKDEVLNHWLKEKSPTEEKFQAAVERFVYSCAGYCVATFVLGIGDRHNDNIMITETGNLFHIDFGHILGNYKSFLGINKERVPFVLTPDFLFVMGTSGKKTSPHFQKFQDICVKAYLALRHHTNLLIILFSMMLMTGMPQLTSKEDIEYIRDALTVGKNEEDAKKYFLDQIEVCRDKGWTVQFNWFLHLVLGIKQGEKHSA

Row | IC50 [1] [nM] | solubility at 1 h [2] [µM] | IC50 [3] [nM] | IC50 [4] [nM] | IC50 [5] [nM] | IC50 (Insulin receptor) [nM] | IC50 [6] [nM] | IC50 [7] [nM] | SMILES
1 | 200 | 18 (≈ 7.68 µg/mL) | 1.58 to 12.6 | 100 | 316 | 1260 | – | – | Cc1c(CN2CCOCC2)cccc1-c1cc2c(-c3ccc(C(N)=O)cc3)ccnc2[nH]1
2 | 6310 | > 172 | – | – | – | – | – | – | CC(C)c1cc(-c2c[nH]c3nc(C#N)ccc23)ccc1C(=O)O
3 | 3980 | 4 (≈ 1.52 µg/mL) | 31.6 to 501 | – | > 10000 | – | > 25100 | > 10000 | Cc1ccc(-c2ccccc2)cc1Nc1nccc(-c2ccc(C(N)=O)cc2)n1
4 | > 10000 | < 1 | 100 to 1260 | – | 2000 | – | > 25100 | > 10000 | COc1ccccc1Nc1nccc(-c2ccc(C(N)=O)cc2)n1
5 | > 10000 | 1 (≈ 0.412 µg/mL) | – | – | – | – | – | – | COc1ccccc1-c1cnc2[nH]cc(-c3ccc(C(N)=O)c(C4CCCC4)c3)c2c1
6 | 7940 | 3 (≈ 1.15 µg/mL) | 20 | – | > 10000 | – | 2510 | > 10000 | NC(=O)c1ccc(-c2ccnc(Nc3cc(-c4ccccc4)ccc3F)n2)cc1
7 | – | 9 (≈ 3.65 µg/mL) | – | – | – | – | – | – | NC(=O)c1ccc(-c2c[nH]c3ncc(-c4ccccc4Oc4ccccc4)cc23)cc1
8 | 158 | 11 (≈ 5.02 µg/mL) | 1.58 | 126 | 200 | 1260 | – | – | Cc1cc(OCCN2CCOCC2)ccc1-c1cc2c(-c3ccc(C(N)=O)cc3)ccnc2[nH]1
9 | > 10000 | 5 (≈ 1.98 µg/mL) | 158 to 1580 | – | > 10000 | – | 20000 | 6310 | COc1ccccc1Nc1ncc(Cl)c(-c2ccc(C(N)=O)c(C(C)C)c2)n1
10 | 1260 | > 439 | – | – | – | – | – | – | CC(C)c1cc(-c2c[nH]c3ncc(-c4ccccc4)cc23)ccc1C(=O)O
11 | > 10000 | 52 (≈ 24.6 µg/mL) | – | – | – | – | – | – | NC(=O)c1ccc(-c2c[nH]c3ncc(-c4ccccc4Oc4ccccc4)cc23)cc1C1CCCC1
12 | > 10000 | > 279 | – | – | – | – | – | – | Cc1ccc2c(-c3ccc(C(=O)O)c(C4CCCC4)c3)c[nH]c2n1
13 | – | 333 (≈ 123 µg/mL) | 5.01 to 25.1 | – | – | – | – | – | CC(C)Cc1cc(-c2c[nH]c3ncc(-c4ccccc4)cc23)ccc1C(=O)O
14 | 316 | 5 (≈ 2.03 µg/mL) | 2 to 12.6 | 31.6 | 63.1 | 316 | – | – | CS(=O)(=O)Nc1ccc(-c2cc3c(-c4ccc(C(N)=O)cc4)ccnc3[nH]2)cc1
15 | – | 96 (≈ 40.4 µg/mL) | – | – | – | – | – | – | N#CCc1ccccc1-c1cnc2[nH]cc(-c3ccc(C(N)=O)c(C4CCCC4)c3)c2c1
16 | 3980 | 6 (≈ 2.38 µg/mL) | – | – | – | – | – | – | NC(=O)c1ccc(-c2c[nH]c3ncc(-c4ccccc4O)cc23)cc1C1CCCC1
17 | > 10000 | 29 (≈ 12.8 µg/mL) | 1.58 to 12.6 | 79.4 | 126 | 158 | – | – | CN(C)CCCNC(=O)c1ccc(-c2cc3c(-c4ccc(C(N)=O)cc4)ccnc3[nH]2)cc1
18 | – | 178 (≈ 60.9 µg/mL) | 20 | – | – | – | – | – | CCc1cc(-c2c[nH]c3ncc(-c4ccccc4)cc23)ccc1C(=O)O
19 | 794 | 16 (≈ 5.49 µg/mL) | 3.16 to 20 | 158 | 158 | 1580 | – | – | COc1ccccc1-c1cc2c(-c3ccc(C(N)=O)cc3)ccnc2[nH]1
20 | 31.6 | 2 (≈ 0.853 µg/mL) | 1.58 to 15.8 | 3160 | 6310 | > 10000 | – | – | Cc1ccc(CN2CCOCC2)cc1-c1cc2c(-c3ccc(C(N)=O)cc3)ccnc2[nH]1
21 | – | 177 (≈ 69.5 µg/mL) | – | – | – | – | – | – | CS(=O)(=O)c1cccc(-c2cnc3[nH]cc(-c4ccc(C(=O)O)cc4)c3c2)c1
22 | 6310 | 155 (≈ 51.4 µg/mL) | – | – | – | – | – | – | N#Cc1ccc2c(-c3ccc(C(=O)O)c(C4CCCC4)c3)c[nH]c2n1
23 | 200 | 1 (≈ 0.469 µg/mL) | 1.58 to 20 | 158 | 631 | > 10000 | – | – | Cc1ccc(CN2CCOCC2)cc1-c1cc2c(-c3ccc(C(N)=O)c(C(C)C)c3)ccnc2[nH]1
24 | – | 24 (≈ 9.75 µg/mL) | – | – | – | – | – | – | O=C(O)c1ccc(-c2c[nH]c3ncc(-c4ccccc4Oc4ccccc4)cc23)cc1
25 | 251 | 17 (≈ 7.76 µg/mL) | 2 to 15.8 | 158 | 251 | 3160 | – | – | Cc1c(OCCN2CCOCC2)cccc1-c1cc2c(-c3ccc(C(N)=O)cc3)ccnc2[nH]1
26 | 158 | 157 (≈ 58.2 µg/mL) | 3.16 to 25.1 | 79.4 | 79.4 | 316 | – | – | CN(C)Cc1ccc(-c2cc3c(-c4ccc(C(N)=O)cc4)ccnc3[nH]2)cc1

The next lines start with the compound.

Row | SMILES | IC50 [1] [nM] | solubility at 1 h [2] [µM] | IC50 [3] [nM] | IC50 [4] [nM] | IC50 [5] [nM] | IC50 (Insulin receptor) [nM] | IC50 [6] [nM] | IC50 [7] [nM]
27 | O=C(O)c1ccc(-c2c[nH]c3ncccc23)cc1C1CCCC1 | 3980 | > 290 | – | – | – | – | – | –
28 | Cc1cc(-c2c[nH]c3ncc(-c4ccccc4)cc23)ccc1C(=O)O | – | 100 (≈ 32.8 µg/mL) | – | – | – | – | – | –
29 | COc1ccccc1Nc1nccc(-c2ccc(C(N)=O)c(C(C)C)c2)n1 | > 10000 | 10 (≈ 3.62 µg/mL) | 63.1 to 1580 | – | 1580 | – | > 25100 | 2510
30 | CC(C)Oc1ccccc1-c1cnc2[nH]cc(-c3ccc(C(N)=O)c(C4CCCC4)c3)c2c1 | > 10000 | – | – | – | – | – | – | –
31 | CN(C)CCCNC(=O)c1cccc(-c2cc3c(-c4ccc(C(N)=O)cc4)ccnc3[nH]2)c1 | 3980 | – | 2.51 to 12.6 | 126 | 631 | 3160 | – | –
32 | COc1ccccc1Nc1nccc(-c2ccc(C(=O)O)cc2)n1 | > 10000 | > 444 | 200 to 1580 | – | 5010 | – | > 25100 | 3980
33 | CN(C)Cc1cccc(-c2cc3c(-c4ccc(C(N)=O)cc4)ccnc3[nH]2)c1 | 126 | 56 (≈ 20.7 µg/mL) | 3.98 to 31.6 | 79.4 | 631 | 631 | – | –
34 | NC(=O)c1ccc(-c2c[nH]c3ncc(-c4ccccc4OC(F)(F)F)cc23)cc1C1CCCC1 | > 10000 | 2 (≈ 0.931 µg/mL) | – | – | – | – | – | –
35 | NC(=O)c1ccc2c(-c3ccc(C(=O)O)c(C4CCCC4)c3)c[nH]c2n1 | – | > 205 | 1260 to 10000 | – | – | – | – | –
36 | CS(=O)(=O)c1cccc(-c2cnc3[nH]cc(-c4ccc(C(N)=O)cc4)c3c2)c1 | – | > 115 | – | – | – | – | – | –
37 | N#Cc1ccc2c(-c3ccc(C(=O)O)cc3)c[nH]c2n1 | – | 235 (≈ 61.9 µg/mL) | 2510 to 10000 | – | – | – | – | –
38 | O=C(O)c1ccc(-c2c[nH]c3ncc(-c4ccccc4)cc23)cc1 | – | 82 (≈ 25.8 µg/mL) | 200 | – | – | – | – | –
39 | NC(=O)c1ccc(-c2c[nH]c3ncc(-c4ccccc4C(F)(F)F)cc23)cc1C1CCCC1 | – | 12 (≈ 5.39 µg/mL) | – | – | – | – | – | –
40 | N#Cc1ccc2c(-c3ccc(C(N)=O)c(C4CCCC4)c3)c[nH]c2n1 | – | 7 (≈ 2.31 µg/mL) | 1260 to 10000 | – | – | – | – | –
41 | CN(C)c1ccccc1-c1cnc2[nH]cc(-c3ccc(C(N)=O)c(C4CCCC4)c3)c2c1 | > 10000 | 2 (≈ 0.849 µg/mL) | – | – | – | – | – | –
42 | Cc1ccc(OCCN2CCOCC2)cc1-c1cc2c(-c3ccc(C(N)=O)cc3)ccnc2[nH]1 | – | 17 (≈ 7.76 µg/mL) | 2 to 31.6 | 200 | 158 | 3980 | – | –
43 | c1ccc(-c2cnc3[nH]cc(-c4ccc(-c5nn[nH]n5)cc4)c3c2)cc1 | – | 276 (≈ 93.4 µg/mL) | – | – | – | – | – | –
44 | CC(C)c1cc(-c2c[nH]c3nc(C#N)ccc23)ccc1C(N)=O | – | 14 (≈ 4.26 µg/mL) | 1260 to 10000 | – | – | – | – | –
45 | Cc1cc(CN2CCOCC2)ccc1-c1cc2c(-c3ccc(C(N)=O)cc3)ccnc2[nH]1 | 2000 | 18 (≈ 7.68 µg/mL) | 7.94 to 25.1 | 126 | 631 | 3980 | – | –
46 | COC(=O)c1ccc(-c2c[nH]c3ncc(-c4ccccc4)cc23)cc1 | – | 5 (≈ 1.64 µg/mL) | 1260 | – | – | – | – | –
47 | O=C(O)c1ccc(-c2c[nH]c3ncc(-c4ccccc4)cc23)cc1C1CCCC1 [GSK-650394] | 1260 | 150 (≈ 57.4 µg/mL) | – | – | – | – | – | –
48 | CS(=O)(=O)Nc1cccc(-c2cc3c(-c4ccc(C(N)=O)cc4)ccnc3[nH]2)c1 | 3160 | 13 (≈ 5.28 µg/mL) | 3.16 to 12.6 | 158 | 200 | 1260 | – | –
